Measured values pooled from the literature.
Protocols differ between the studies behind these lines.
TRPC3: Short transient receptor potential channel 3 (TRPC3, Homo sapiens, UniProt Q13507)

SMILES | target | assay | test system | conditions | measurement | result
C=CC(=O)Nc1ccccc1C(=O)Nc1ccc(C#Cc2ccc(OC)cc2)nn1 | Fibroblast growth factor receptor 1 (FGFR1, Homo sapiens, UniProt P11362) | enzyme activity, inhibitor, radiometric | – | 1 µM | inhibition | 3%
CNc1ncc2c(/C=C/C(=O)N3CCC(OC)CC3)nn(Cc3cccc(C(F)(F)F)c3)c2n1 | Tyrosine-protein kinase Fgr (FGR, Homo sapiens, UniProt P09769) | enzyme activity, inhibitor, radiometric | – | 1 µM | remaining activity | 90%
CCNC(=O)c1cnn(-c2ccc(-n3ccc(Cl)c(Cl)c3=O)cc2)c1C(F)(F)F | TRPC3 | ion current, inhibitor, patch clamp | HEK293 | 10 µM | inhibition | 95.7%
Cc1cc([C@@H](C)Nc2ccccc2C(=O)O)c2nc(N3CCC(F)(F)CC3)c(C#N)c(=O)n2c1 | MAP kinase-interacting serine/threonine-protein kinase 2 (MKNK2, Homo sapiens, UniProt Q9HBH9) | binding, competition with immobilised ligand | – | 10 µM | remaining binding | 100%
C=CC(=O)N1C[C@@H](n2nc(C#Cc3c(F)cc4c(ncn4C4CC4)c3F)c(C(N)=O)c2NC)C[C@@H]1COC | Serine/threonine-protein kinase 10 (STK10, Homo sapiens, UniProt O94804) | enzyme activity, inhibitor, mobility shift | – | 1 µM | inhibition | 64.6%
CCNC(=O)c1cn(-c2ccc(-n3ccc(Cl)c(Cl)c3=O)cc2)nc1C(F)(F)F | TRPC3 | ion current, inhibitor, patch clamp | HEK293 | 10 µM | inhibition | > 90%
C=CC(=O)N1CCC(COCC(=O)N2CCN(c3nc(-c4cnc(N)nc4C(F)F)nc(N4CCOC[C@@H]4C)n3)CC2)CC1 | Serine/threonine-protein kinase WNK4 (WNK4, Homo sapiens, UniProt Q96J92) | binding, competition with immobilised ligand | – | 1 µM | remaining binding | 46%
CCOC(=O)c1cnn(-c2ccc(NC(=O)C(Cl)=C(Cl)Cl)cc2)c1C(F)(F)F | TRPC3 | ion current, inhibitor, patch clamp | HEK293 | 10 µM | inhibition | 88.6%
COc1cc(-c2cncc3c2CN(C)Cc2cc(N4CCNCC4)ccc2-3)cc(OC)c1OC | Interferon-induced, double-stranded RNA-activated protein kinase (EIF2AK2, Homo sapiens, UniProt P19525) | enzyme activity, inhibitor | – | 1 µM | remaining activity | 102%
COc1ccc(CNC(=O)c2cc3c(cc2[N+](=O)[O-])OCO3)cc1 | Myeloperoxidase (MPO, Homo sapiens, UniProt P05164) | enzyme activity, inhibitor | – | 5 µM | inhibition | > 50%
